Test results as given in ChEMBL document CHEMBL3407469, “Development of benzimidazole derivatives to inhibit HIV-1 replication through protecting APOBEC3G protein” (Eur J Med Chem, 2015).
pIC50: −log10 of the molar value.

Experiments:
[1] = Cytotoxicity against human H9 cells by MTS assay; assay type: cell-based
293T = test: Inhibition of full-length X4 tropic HIV-1 clone pNL4-3 Vif/human APOBEC3G complex transfected in human 293T cells measured at 50 uM after 48 hrs by GFP-based fluorescence assay relative to control; assay type: cell-based
Summary of the method: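 This was the primary screen in 293T cells co-transfected with HA-Vif and A3G-GFP plasmids (Lipofectamine 2000) and given a single compound concentration. DMSO-only wells and A3G-GFP-only transfected wells served as controls. GFP was read after 48 h. A3G-GFP MFI fold change was scored as −, none or <1; +, 1–2; ++, 2–3; +++, >3.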

[2] = test system: Human immunodeficiency virus 1; test: Antiviral activity against X4 tropic HIV-1 clone pNL4-3 infected in H9 cells assessed as reduction in p24 antigen after 4 days by ELISA; assay type: functional, organism-based; details: Human immunodeficiency virus 1, pNL4-3, H9, 96 h

Row | Structure (SMILES) | CC50 [1] | fold change (FC) (293T) | pIC50 [2]
1 | N#C/C(=C\c1ccc(N2CCOCC2)cc1)c1nc2ccccc2[nH]1 | > 50 µM | > 3 | < 4.30
2 | COc1cc(/C=C(\C#N)c2nc3ccccc3[nH]2)ccc1N(C)C | > 50 µM | 1 | 6.54
3 | CCN(CC)c1cccc(/C=C(\C#N)c2nc3ccccc3[nH]2)c1 | > 50 µM | < 1 | < 4.30
4 | COc1ccc(/C=C(\C#N)c2nc3ccccc3[nH]2)cc1 | > 50 µM | 2 | 5.55
5 | CCN(CC)c1ccc(/C=C(\C#N)c2nc3cc(C(=O)OC)ccc3[nH]2)cc1 | > 50 µM | 2 | 5.77
6 | CCN(CC)c1ccc(/C=C(\C#N)c2nc3ccccc3s2)cc1 | > 50 µM | > 3 | 5.23
7 | CCN(CC)c1ccc(/C=C(\C#N)c2nc3ccccc3n2C2CC2)cc1 | > 50 µM | < 1 | < 4.30
8 | N#C/C(=C\c1ccc2[nH]ncc2c1)c1nc2ccccc2[nH]1 | > 50 µM | 2 | 6.44
9 | CCN(CC)c1ccc(/C=C(\C#N)c2nc3cc(C(F)(F)F)ccc3[nH]2)cc1 | > 50 µM | 2 | 5.95
10 | CCN(CC)c1ccc(/C=C(\C#N)c2nc3cccnc3[nH]2)cc1 | > 50 µM | 2 | 5.45
11 | N#C/C(=C\c1ccc(-c2ccccc2)cc1)c1nc2ccccc2[nH]1 | > 50 µM | < 1 | < 4.30
12 | CCN(CC)c1ccc(/C=C(\C#N)c2nc3cc(N(C)C)ccc3[nH]2)cc1 | > 50 µM | 1 | 5.57
13 | CCN(CC)c1ccc(/C=C(\C#N)c2nc3ccncc3[nH]2)cc1 | > 50 µM | 2 | 5.14
14 | CS(=O)(=O)c1ccc(/C=C(\C#N)c2nc3ccccc3[nH]2)cc1 | > 50 µM | < 1 | < 4.30
15 | CCN(CC)c1ccc2cc(-c3nc4ccccc4[nH]3)c(=O)oc2c1 | > 50 µM | > 3 | 6.62
16 | CN(C)c1ccc(/C=C(\C#N)c2nc3ccccc3[nH]2)c(O)c1 | > 50 µM | > 3 | < 4.30
17 | CCN(CC)c1ccc(/C=C(\C#N)c2nc3cc(Cl)c(Cl)cc3[nH]2)cc1 | > 50 µM | > 3 | 5.90
18 | CC(C)N(c1ccc(/C=C(\C#N)c2nc3ccccc3[nH]2)cc1)C(C)C | > 50 µM | 2 | 5.48
19 | CCN(CC)c1ccc(/C=C(\C#N)c2nc3cc(Cl)ccc3[nH]2)cc1 | > 50 µM | 2 | < 4.30
20 | CCN(CC)c1ccc(/C=C(\C#N)c2nc3ccccc3o2)cc1 | > 50 µM | 2 | 5.62
21 | CCN(CC)c1ccc(/C=C(\C#N)c2nc3cc(Br)ccc3[nH]2)cc1 | > 50 µM | 2 | < 4.30
22 | CN(C)c1ccc(/C=C(\C#N)c2nc3ccccc3[nH]2)cc1 | > 50 µM | 2 | 6.29
23 | CCN(CC)c1ccc(/C=C(\C#N)c2nc3cc(C(C)(C)C)ccc3[nH]2)cc1 | > 50 µM | > 3 | 5.98
24 | CCN(CC)c1ccc(/C=C(\C#N)c2nc3cc(OC)ccc3[nH]2)cc1 | > 50 µM | 2 | 5.35

Row | Structure (SMILES) | CC50 [1] | fold change (FC) (293T) | pIC50 [2]
25 | CCN(CC)c1ccc(/C=C(\C#N)c2nc3cc(OC(F)(F)F)ccc3[nH]2)cc1 | > 50 µM | > 3 | 5.87
26 | COc1cc(OC)c(OC)cc1/C=C(\C#N)c1nc2ccccc2[nH]1 | > 50 µM | 1 | < 4.30
27 | CCc1ccc(/C=C(\C#N)c2nc3ccccc3[nH]2)cc1 | > 50 µM | < 1 | < 4.30
28 | CCN(CC)c1ccc(CC(C#N)c2nc3ccccc3[nH]2)cc1 (stereo unspecified) | > 50 µM | < 1 | < 4.30
29 | CCN(CC)c1ccc(/C=C(\C#N)c2nc3ccccc3n2C)cc1 | > 50 µM | < 1 | < 4.30
30 | N#C/C(=C\c1ccc(N2CCCC2)cc1)c1nc2ccccc2[nH]1 | > 50 µM | < 1 | < 4.30
31 | COc1ccc(/C=C(\C#N)c2nc3ccccc3[nH]2)cc1OC | > 50 µM | 1 | < 4.30
32 | CCN(CC)c1ccc(/C=C(\C#N)c2nc3cc(F)ccc3[nH]2)cc1 | > 50 µM | > 3 | < 4.30
33 | CC(C)c1ccc(/C=C(\C#N)c2nc3ccccc3[nH]2)cc1 | > 50 µM | < 1 | < 4.30
34 | N#C/C(=C\c1ccc(-n2ccnc2)cc1)c1nc2ccccc2[nH]1 | > 50 µM | < 1 | < 4.30
35 | Cc1ccc(/C=C(\C#N)c2nc3ccccc3[nH]2)cc1 | > 50 µM | < 1 | < 4.30
36 | CN1CCN(c2ccc(/C=C(\C#N)c3nc4ccccc4[nH]3)cc2)CC1 | > 50 µM | < 1 | < 4.30
37 | CCN(CC)c1ccc(/C=C(\C#N)c2nc3ccccc3[nH]2)c(O)c1 | > 50 µM | > 3 | 5.82
38 | CCN(CC)c1ccc(/C=C(\C#N)c2nc3cc(C)c(C)cc3[nH]2)cc1 | > 50 µM | > 3 | 5.79
39 | N#C/C(=C\c1ccc2[nH]ccc2c1)c1nc2ccccc2[nH]1 | > 50 µM | > 3 | 6.14
40 | CC(=O)Nc1ccc(/C=C(\C#N)c2nc3ccccc3[nH]2)cc1 | > 50 µM | < 1 | < 4.30
41 | CCCN(CCC)c1ccc(/C=C(\C#N)c2nc3ccccc3[nH]2)cc1 | > 50 µM | 2 | 5.96
42 | COc1cc(/C=C(\C#N)c2nc3ccccc3[nH]2)cc(OC)c1OC | > 50 µM | 1 | < 4.30
43 | N#C/C(=C\c1ccc(C(=O)O)cc1)c1nc2ccccc2[nH]1 | > 50 µM | < 1 | < 4.30
44 | CCN(CCO)c1ccc(/C=C(\C#N)c2nc3ccccc3[nH]2)cc1 | > 50 µM | 1 | 5.21
45 | CCN(CC)c1ccc(/C=C(\C#N)c2nc3cc(SC)ccc3[nH]2)cc1 | > 50 µM | 2 | 6.12
46 | CCN(CC)c1ccc(/C=C(\C#N)c2nc3ccccc3n2CC)cc1 | > 50 µM | < 1 | < 4.30
47 | CCN(CC)c1ccc(/C=C(\C#N)c2nc3cc(C(=O)O)ccc3[nH]2)cc1 | > 50 µM | 2 | < 4.30
